Data reported in ChEMBL document CHEMBL1629517, “Molecular properties prediction, synthesis and antimicrobial activity of some newer oxadiazole derivatives” (2010).
≈ marks a conversion by molar mass, not a printed value.

What was measured:
[1] = system: Staphylococcus aureus; assay: Antibacterial activity against Staphylococcus aureus ATCC 25923 at 100 ug/ml after 24 hrs by disc-diffusion method; assay type: functional; settings: ATCC 25923, 24 h, read-out: IZ
[2] = system: Staphylococcus aureus; assay: Antibacterial activity against Staphylococcus aureus ATCC 25923 at 200 ug/ml after 24 hrs by disc-diffusion method; assay type: functional; settings: ATCC 25923, 24 h, read-out: IZ
[3] = system: Bacillus subtilis; assay: Antibacterial activity against Bacillus subtilis ATCC 6633 at 100 ug/ml after 24 hrs by disc-diffusion method; assay type: functional; settings: ATCC 6633, 24 h, read-out: IZ
[4] = system: Bacillus subtilis; assay: Antibacterial activity against Bacillus subtilis ATCC 6633 at 200 ug/ml after 24 hrs by disc-diffusion method; assay type: functional; settings: ATCC 6633, 24 h, read-out: IZ
[5] = system: Escherichia coli; assay: Antibacterial activity against Escherichia coli ATCC 25922 at 100 ug/ml after 24 hrs by disc-diffusion method; assay type: functional; settings: ATCC 25922, 24 h, read-out: IZ
[6] = system: Escherichia coli; assay: Antibacterial activity against Escherichia coli ATCC 25922 at 200 ug/ml after 24 hrs by disc-diffusion method; assay type: functional; settings: ATCC 25922, 24 h, read-out: IZ
[7] = system: Pseudomonas aeruginosa; assay: Antibacterial activity against Pseudomonas aeruginosa ATCC 27853 at 100 ug/ml after 24 hrs by disc-diffusion method; assay type: functional; settings: ATCC 27853, 24 h, read-out: IZ
[8] = system: Pseudomonas aeruginosa; assay: Antibacterial activity against Pseudomonas aeruginosa ATCC 27853 at 200 ug/ml after 24 hrs by disc-diffusion method; assay type: functional; settings: ATCC 27853, 24 h, read-out: IZ
[9] = system: Staphylococcus aureus; assay: Antibacterial activity against Staphylococcus aureus ATCC 25923 after 24 hrs by broth dilution technique; assay type: functional; settings: ATCC 25923, 24 h
In short: (§1)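 MIC by broth dilution: nutrient broth containing logarithmic two-fold serial dilutions of compound was inoculated with about 5 × 10⁵ c.f.u. of actively dividing bacteria.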

[10] = system: Bacillus subtilis; assay: Antibacterial activity against Bacillus subtilis ATCC 6633 after 24 hrs by broth dilution technique; assay type: functional; settings: ATCC 6633, 24 h; in short: as §1
[11] = system: Escherichia coli; assay: Antibacterial activity against Escherichia coli ATCC 25922 after 24 hrs by broth dilution technique; assay type: functional; settings: ATCC 25922, 24 h; in short: as §1
[12] = system: Pseudomonas aeruginosa; assay: Antibacterial activity against Pseudomonas aeruginosa ATCC 27853 after 24 hrs by broth dilution technique; assay type: functional; settings: ATCC 27853, 24 h; in short: as §1
[13] = system: Staphylococcus aureus; assay: Antibacterial activity against Staphylococcus aureus ATCC 25923 after 18 to 24 hrs; assay type: functional
[14] = system: Bacillus subtilis; assay: Antibacterial activity against Bacillus subtilis ATCC 6633 after 18 to 24 hrs; assay type: functional
[15] = system: Escherichia coli; assay: Antibacterial activity against Escherichia coli ATCC 25922 after 18 to 24 hrs; assay type: functional
[16] = system: Pseudomonas aeruginosa; assay: Antibacterial activity against Pseudomonas aeruginosa ATCC 27853 after 18 to 24 hrs; assay type: functional
[17] = system: Aspergillus niger; assay: Antifungal activity against Aspergillus niger at 200 ug/ml after 48 hrs by agar diffusion method; assay type: functional; settings: read-out: IZ
In short: (§2)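 Agar well diffusion on Sabouraud agar (peptone 1 g, D-glucose 4 g, agar 2 g per 100 ml water, pH 5.7). Plates were lawned with a saline suspension of spores, excess was decanted, and plates were dried 1 h at 37 °C. Compounds in DMSO went into punched wells, and inhibition zones were measured against controls, with voriconazole as standard.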

[18] = system: Candida albicans; assay: Antifungal activity against Candida albicans at 100 ug/ml after 48 hrs by agar diffusion method; assay type: functional; settings: read-out: IZ; in short: as §2
[19] = system: Candida albicans; assay: Antifungal activity against Candida albicans at 200 ug/ml after 48 hrs by agar diffusion method; assay type: functional; settings: read-out: IZ; in short: as §2
[20] = system: Aspergillus niger; assay: Antifungal activity against Aspergillus niger after 48 hrs; assay type: functional
[21] = system: Candida albicans; assay: Antifungal activity against Candida albicans after 48 hrs; assay type: functional
[22] = system: Aspergillus niger; assay: Antifungal activity against Aspergillus niger at 100 ug/ml after 3 to 4 days by agar diffusion method; settings: read-out: IZ

Structure (SMILES) | zone of inhibition at 100 µg/mL [1] [mm] | zone of inhibition at 200 µg/mL [2] [mm] | zone of inhibition at 100 µg/mL [3] [mm] | zone of inhibition at 200 µg/mL [4] [mm] | zone of inhibition at 100 µg/mL [5] [mm] | zone of inhibition at 200 µg/mL [6] [mm] | zone of inhibition at 100 µg/mL [7] [mm] | zone of inhibition at 200 µg/mL [8] [mm] | MIC [9] [µg/mL] | MIC [10] [µg/mL] | MIC [11] [µg/mL] | MIC [12] [µg/mL] | MBC [13] [µg/mL] | MBC [14] [µg/mL] | MBC [15] [µg/mL] | MBC [16] [µg/mL] | zone of inhibition at 200 µg/mL [17] [mm] | zone of inhibition at 100 µg/mL [18] [mm] | zone of inhibition at 200 µg/mL [19] [mm] | MFC [20] [µg/mL] | further results
COc1cc(/C=C/C(=O)c2ccccc2)ccc1OCc1nnc(-c2ccccc2)o1 | 16 | 18 | 13 | 14 | 19 | 20 | 23 | 25 | 12.5 (≈ 30.3 µM) | 25 (≈ 60.6 µM) | 12.5 (≈ 30.3 µM) | 25 (≈ 60.6 µM) | 50 (≈ 121 µM) | 50 (≈ 121 µM) | 25 (≈ 60.6 µM) | 50 (≈ 121 µM) | 25 | 16 | 18 | 25 (≈ 60.6 µM) | MIC [20]: 12.5 µg/mL (≈ 30.3 µM); MFC [21]: 25 µg/mL (≈ 60.6 µM); MIC [21]: 12.5 µg/mL (≈ 30.3 µM); zone of inhibition at 100 µg/mL [22]: 21 mm
COc1ccc(C(=O)/C=C/c2ccc(OCc3nnc(-c4ccc(C)cc4)o3)c(OC)c2)cc1 | 15 | 17 | 12 | 14 | 19 | 21 | 23 | 24 | 12.5 (≈ 27.4 µM) | 12.5 (≈ 27.4 µM) | 6 (≈ 13.1 µM) | 12.5 (≈ 27.4 µM) | 25 (≈ 54.8 µM) | 25 (≈ 54.8 µM) | 25 (≈ 54.8 µM) | 25 (≈ 54.8 µM) | 23 | 16 | 18 | 25 (≈ 54.8 µM) | MIC [20]: 12.5 µg/mL (≈ 27.4 µM); MFC [21]: 25 µg/mL (≈ 54.8 µM); MIC [21]: 12.5 µg/mL (≈ 27.4 µM); zone of inhibition at 100 µg/mL [22]: 20 mm
COc1ccc(C(=O)/C=C/c2ccc(OCc3nnc(-c4ccccc4)o3)c(OC)c2)cc1 | 16 | 18 | 12 | 14 | 19 | 21 | 25 | 26 | 12.5 (≈ 28.3 µM) | 6 (≈ 13.6 µM) | 12.5 (≈ 28.3 µM) | 12.5 (≈ 28.3 µM) | 25 (≈ 56.5 µM) | 12.5 (≈ 28.3 µM) | 25 (≈ 56.5 µM) | 50 (≈ 113 µM) | 24 | 15 | 17 | 25 (≈ 56.5 µM) | MIC [20]: 12.5 µg/mL (≈ 28.3 µM); MFC [21]: 25 µg/mL (≈ 56.5 µM); MIC [21]: 6 µg/mL (≈ 13.6 µM); zone of inhibition at 100 µg/mL [22]: 23 mm
COc1cc(/C=C/C(=O)c2ccccc2)ccc1OCc1nnc(COc2ccccc2)o1 | 15 | 17 | 12 | 14 | 18 | 20 | 23 | 24 | 6 (≈ 13.6 µM) | 12.5 (≈ 28.3 µM) | 12.5 (≈ 28.3 µM) | 12.5 (≈ 28.3 µM) | 12.5 (≈ 28.3 µM) | 25 (≈ 56.5 µM) | 12.5 (≈ 28.3 µM) | 25 (≈ 56.5 µM) | 25 | 16 | 18 | 12.5 (≈ 28.3 µM) | MIC [20]: 6 µg/mL (≈ 13.6 µM); MFC [21]: 25 µg/mL (≈ 56.5 µM); MIC [21]: 12.5 µg/mL (≈ 28.3 µM); zone of inhibition at 100 µg/mL [22]: 22 mm
